# Compound activity: PubChem BioAssay, The Scripps Research Institute Molecular Screening Center
# This is a sample that favours compounds with a hit; in the whole collection about 0.7% have one here.
# FXN GAA850 act: increases GAA850 frataxin promoter reporter activity; actives 0.56% (n = 360,000); AID 540364; activation, % at 6 µM; HEK293 lucGAA850 FXN promoter luciferase reporter, 24 h; percent of 10 µM SAHA response;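 active means activation above the average of all compounds screened plus 3 SD, cutoff fixed separately per campaign, cut at about 7.5% in these data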
# procasp7 counter: counter-screen for procaspase-3 activators: activators of human procaspase-7 | P55210 | recombinant procaspase-7, Ac-DEVD-pNA absorbance 405 nm; D23A/D198A/D206A triple mutant, cannot self-cleave; scale: DMSO 0, 5 µM enzyme 100 | activation, % at 8.5 µM | actives 0.093% (n = 330,000);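 active means percent activation above the screen-wide mean plus 3 SD, cut at about 25% in these data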
# Target sequence (P55210 whole entry D23A/D198A/D206A): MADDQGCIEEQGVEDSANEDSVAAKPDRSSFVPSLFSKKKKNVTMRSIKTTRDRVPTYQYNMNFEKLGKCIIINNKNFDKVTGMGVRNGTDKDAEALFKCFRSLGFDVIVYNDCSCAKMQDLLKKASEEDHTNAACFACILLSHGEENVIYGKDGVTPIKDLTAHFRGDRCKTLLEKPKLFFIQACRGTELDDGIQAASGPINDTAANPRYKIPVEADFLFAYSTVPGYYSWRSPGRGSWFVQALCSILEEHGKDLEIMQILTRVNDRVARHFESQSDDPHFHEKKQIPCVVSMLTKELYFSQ
#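 buffer or medium = Zinc-free HEPES/NaCl buffer, pH 7.4 | material = Procaspase-7 triple mutant (PC-7 D3A) | input = 2 µM procaspase-7 mutant as dispensed | signal = Epi-absorbance of released pNA at 405 nm, two timepoints | timing = 1 h preincubation, 2 h reaction | replicates = singlicate compound testing | evaluation = % activation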
# procasp3 activ: activates human procaspase-3 | P42574 | recombinant procaspase-3 D3A, Ac-DEVD-pNA absorbance 405 nm | activation, % at 8.5 µM | actives 0.11% (n = 330,000);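 active means activation above the mean of all tested compounds plus 3 SD, cut at about 21% in these data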
# Target sequence (P42574 whole entry D9A/D28A/D175A): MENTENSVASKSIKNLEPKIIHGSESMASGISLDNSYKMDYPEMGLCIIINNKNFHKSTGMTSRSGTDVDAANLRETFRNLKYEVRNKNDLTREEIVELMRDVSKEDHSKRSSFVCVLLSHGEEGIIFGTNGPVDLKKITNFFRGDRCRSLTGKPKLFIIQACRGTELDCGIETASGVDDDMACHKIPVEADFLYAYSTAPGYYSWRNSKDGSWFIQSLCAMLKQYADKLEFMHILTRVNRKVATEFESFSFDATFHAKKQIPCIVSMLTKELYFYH
#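 Assay system: Autoprocessing-dead procaspase-3 D3A mutant enzyme; also added: Ac-DEVD-pNA; doses: one concentration, 8.5 µM nominal, 0.8% DMSO; times: 1 h compound preincubation, 2 h substrate hydrolysis at 25 °C; technique: 405 nm absorbance of p-nitroaniline, reads at 0 and 120 min; measure: % activation between DMSO and enzyme-spiked controls; repeats: single replicate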
# GAA30 counter: activates GAA30 frataxin promoter, counter-screen for GAA850 activators. shares compounds with FXN GAA850 act. HEK293 lucGAA30 FXN promoter luciferase, 24 h; DMSO = 0%, 5 µM ipriflavone = 100%. activation, % at 6 µM. actives 66% (n = 1,900). AID 588350;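 active means mean activation above the mean of solvent-only control wells plus 3 SD, cut at about 22% in these data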;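 further: counterscreen of GAA850 promoter hits where activity marks nonselective or luminescence artifacts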
# FXN GAA850 conf: confirmation of GAA850 frataxin (FXN) promoter activators; shares compounds with FXN GAA850 act; HEK293 lucGAA850 FXN promoter luciferase reporter, 24 h; 100% = activation by SAHA; activation, % at 6 µM; actives 86% (n = 1,900); AID 588351;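 active means mean activation above a set limit taken from the primary screen, cut at about 8% in these data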
# A number is an active result; i = inactive; nt = no result shown.
SMILES,FXN GAA850 act,procasp7 counter,procasp3 activ,GAA30 counter,FXN GAA850 conf
Cc1cc(C)cc(N(C(=O)c2nsc(Cl)c2Cl)C(C(=O)NC2CCCC2)c2ccc(O)cc2)c1 (stereo unspecified),i,i,i,nt,nt
NC[C@H](O)c1ccc(O)c(O)c1,7.6,i,i,i,i
Cc1cc(C(=O)N/N=C/c2ccc(Cl)c([N+](=O)[O-])c2)c(C)n1-c1ccc(F)cc1,9.1,i,i,i,12
Cc1ccc(/C(C#N)=C\c2ccc(N3CCOCC3)o2)cc1,22,i,i,120,53
CCCC(=O)Nc1ccc2oc(-c3ccncc3)nc2c1,i,i,i,nt,nt
CC(C)NC(=O)c1ccc(N(Cc2ccc(Cl)cc2)S(C)(=O)=O)cc1,i,i,i,nt,nt
CC(C)[C@H](NC(=O)N1CC(=O)Nc2ccccc21)C(=O)N[C@@H](C(=O)O)c1ccccc1,i,i,i,nt,nt
CCN1C(=O)[C@H]2[C@@H](c3ccc(C)cc3)N3C(=O)N(c4ccc(C(F)(F)F)cc4)C(=O)[C@@]3(Cc3ccccc3)[C@H]2C1=O,i,i,i,nt,nt
N#CCSc1ccc2nc(-c3ccccc3)cn2n1,7.7,i,i,119.2,30.9
N#CCSc1nc(-c2ccccc2)cs1,i,i,i,nt,nt
CC[C@@]12C(=O)N(c3ccc(OC)cc3)C(=O)N1[C@H](c1ccc(Cl)cc1)[C@@H]1C(=O)N(C3CCCCC3)C(=O)[C@@H]12,10,i,i,30,i
CC(=O)N1CC(=O)N=C1SCC(=O)Nc1nc(C)c(-c2ccccc2)s1,8.0,i,i,44,22
NC(=O)CSc1nc2sc3c(c2c2ncnn12)CCCC3,i,i,i,nt,nt
O=C(CSC1=NCCN1)Nc1cccc(C(F)(F)F)c1,9.6,i,i,25,21
CCOC(=O)c1cnc2c(ccc3ccccc32)c1NCCN(C)C,8.4,i,i,23,17
O=C(N/N=C/c1cccc(O)c1)c1ccc(NC(=O)C2CCCCC2)cc1,i,nt,nt,nt,nt
COc1cccc2sc3ccc(NCc4ccc5c(c4)OCO5)cc3c(=O)c12,i,i,i,nt,nt
CS(=O)(=O)c1nc(-c2ccccc2)cc(C(F)(F)F)n1,25,i,i,i,i
CCOC(=O)c1sc(=NC(=O)c2ccccc2Br)n(C)c1C,11,i,i,106,29
COc1ccc([C@@H]2[C@@H]3C(=O)N(C(C)(C)C)C(=O)[C@@H]3[C@]3(Cc4ccccc4)C(=O)N(c4ccc(C(F)(F)F)cc4)C(=O)N23)cc1,i,i,i,nt,nt
Cc1ccc(N(C(=O)c2nsc(Cl)c2Cl)C(C(=O)NC2CCCC2)c2ccc(O)cc2)cc1C (stereo unspecified),9.5,i,i,34,14
COc1ccccc1-c1ccc2c(c1)C(C)(Cc1ccccc1C#N)C(=O)N2 (stereo unspecified),i,nt,nt,nt,nt
Cc1ccc(C)c(N=Nc2ccc(O)c3ncccc23)c1,i,i,i,nt,nt
Cc1ccc(-n2ncc3c(N4CCCC4)ncnc32)c(C)c1,7.6,i,i,72,24
COC(=O)c1c(-c2ccccc2)csc1NC(=O)c1ccco1,11,i,i,110,45
SMILES,FXN GAA850 act,procasp7 counter,procasp3 activ,GAA30 counter,FXN GAA850 conf
COc1ccc2cc(Br)ccc2c1CC(=O)NCCCN1CCOCC1,i,i,i,nt,nt
COc1ccc(/C=C/c2onc(C)c2S(=O)(=O)N2CCC(C(=O)N3CCC(C)CC3)CC2)cc1,i,i,i,nt,nt
COc1ccc(C(=O)c2sc(NC(C)C)nc2N)cc1OC,i,i,i,nt,nt
Cn1c2ccccc2c(=O)c2cc(NCCCN3CCOCC3)ccc21,17,i,i,143,58
CN1CCN(S(=O)(=O)c2ccc(Cl)cc2)CC1,i,i,i,nt,nt
Cc1ccc(NC(=S)N/N=C/c2ccc([N+](=O)[O-])s2)cc1,11,i,i,i,i
COCCCN(C(=S)NC(=O)C12CC3CC(CC(C3)C1)C2)c1c(N)n(Cc2ccccc2)c(=O)[nH]c1=O,8.4,i,i,i,8.2
Cn1c2ccccc2c2cc([N+](=O)[O-])ccc21,i,i,i,nt,nt
Nc1cccn2c(-c3ccc(Cl)cc3)cnc12,i,i,i,nt,nt
C=CCON/C(CCC)=C1\C(=O)C(C(=O)OC)C(C)(C)CC1=NC (stereo unspecified),i,i,i,nt,nt
Cc1csc(NC(=O)CS(=O)(=O)c2ccccc2)n1,i,i,i,nt,nt
CC(C)C[C@@]12C(=O)N(c3cccc(Cl)c3)C(=O)N1[C@H](c1ccc(F)cc1)[C@@H]1C(=O)N(C3CCCCC3)C(=O)[C@@H]12,12,i,i,i,20
CCN(CC)CCn1c2ccccc2c2nc3ccc([N+](=O)[O-])cc3cc21,11,i,i,24,28
CCOC(=O)c1cc(-c2ccc(OC)cc2)n(CCC(=O)NCCN2CCC(C)CC2)c1C,17,i,i,26,15
COc1ccc(OC)c2nc(-c3ccc4c(c3)OCO4)ccc12,9.5,i,i,124,44
Cc1ccc(C(=O)N2CCN(S(=O)(=O)c3cc(Br)ccc3Br)CC2)o1,i,i,i,nt,nt
CC(C)NC(=O)CN1CCC(c2nc3ccccc3[nH]2)CC1,i,i,i,nt,nt
CC(=NNC(=S)Nc1ccccc1Cl)c1ccccn1,14,nt,nt,i,25
COC(=O)c1c(NC(=O)CN2CCC3(O)CCCCC3C2c2ccccc2OC)sc(C)c1C (stereo unspecified),i,i,i,nt,nt
COCCNC(=O)Cn1cnc2c(cnn2-c2ccc(C)cc2)c1=O,i,i,i,nt,nt
O=C(Nc1scc(-c2ccc(F)cc2)c1C(=O)O)c1ccco1,i,i,i,nt,nt
O=P(NC1CCCCC1)(c1ccccc1)c1ccccc1,i,nt,nt,nt,nt
O=C(N/N=C/c1ccc(Cl)c([N+](=O)[O-])c1)c1ccc2c(c1)OCCO2,i,nt,nt,nt,nt
CN1CCN(C(=O)C2=C[C@H](c3ccc(C(F)(F)F)cc3)C[C@H](OCc3ccc(CO)cc3)O2)CC1,i,i,i,nt,nt
COc1ccccc1C(=O)N/C(=C\c1cn(C)c2ccccc12)C(=O)N1CCCC1,i,i,i,nt,nt
SMILES,FXN GAA850 act,procasp7 counter,procasp3 activ,GAA30 counter,FXN GAA850 conf
Cn1c(O)c(/C=C2\C=Nc3ccccc32)sc1=Nc1ccc(C(=O)O)cc1,i,i,i,nt,nt
COc1ccc(S(=O)(=O)N2CCCN(S(=O)(=O)c3ccc(OC)c(C)c3)CC2)cc1C,8.3,i,i,29.6,17.4
Brc1ccccc1/C=N/Nc1ccc2ccccc2n1,i,i,i,nt,nt
COCCCN(C(=O)C1CCCCC1)c1c(N)n(Cc2ccccc2)c(=O)[nH]c1=O,i,i,i,nt,nt
COc1ccc(OC)c(NC(=O)C2CCCN(S(=O)(=O)c3c(C)noc3C)C2)c1 (stereo unspecified),i,i,i,nt,nt
Cc1cc(Cl)ccc1OCC(=O)NCC(=O)N/N=C/c1ccco1,i,i,i,nt,nt
CC1CN(C(=S)NC(=O)c2ccco2)CC(C)O1 (stereo unspecified),i,i,i,nt,nt
O=C1CC(c2ccccc2)Sc2nc3ccccc3n21 (stereo unspecified),i,i,i,nt,nt
